RGS4 block: RGS4 inhibitors, primary screen, cell-based, HEK293 M3R inducible RGS4, calcium flux; 310,000 compounds, 0.45% hits; Regulator of G-protein signaling 4 (Homo sapiens), P49798; B-score at 10 µM; AID 463165, 2010; Fluo-4 calcium flux; hits give high values; triggered by carbachol at its EC20;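 active = B-score, a plate-corrected calcium signal, over three deviations above library mean, with baseline fluorescence within five deviations of library mean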;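 note: RGS4 expression induced by doxycycline in cells with stable M3 receptor; B-score is computed from the integrated fluorescence ratio over baseline after carbachol; higher B-score means a larger calcium signal and so more RGS4 inhibition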
Target sequence (P49798 whole entry, looked up): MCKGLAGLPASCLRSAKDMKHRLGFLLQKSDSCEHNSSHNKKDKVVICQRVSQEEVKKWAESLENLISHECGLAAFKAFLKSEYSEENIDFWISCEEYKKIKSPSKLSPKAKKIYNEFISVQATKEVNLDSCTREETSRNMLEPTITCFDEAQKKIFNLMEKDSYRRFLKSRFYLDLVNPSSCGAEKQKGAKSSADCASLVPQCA
MrgX1 allo act: positive allosteric modulators of MrgX1, primary screen, HEK293 cells, Fluo-4 calcium flux; Mas-related G-protein coupled receptor member X1 (Homo sapiens), Q96LB2; FDSS; hits give high values; B-score at 10 µM; 310,000 compounds, 0.63% hits; AID 588675, 2011;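 active = plate-corrected calcium response at least 3 library SD above typical, normal starting fluorescence, not activating the receptor alone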;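 note: compound read alongside a low EC10 to EC30 dose of BAM8-22 agonist; peak minus trough fluorescence over baseline measured at the second addition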
Target sequence (Q96LB2 whole entry, looked up): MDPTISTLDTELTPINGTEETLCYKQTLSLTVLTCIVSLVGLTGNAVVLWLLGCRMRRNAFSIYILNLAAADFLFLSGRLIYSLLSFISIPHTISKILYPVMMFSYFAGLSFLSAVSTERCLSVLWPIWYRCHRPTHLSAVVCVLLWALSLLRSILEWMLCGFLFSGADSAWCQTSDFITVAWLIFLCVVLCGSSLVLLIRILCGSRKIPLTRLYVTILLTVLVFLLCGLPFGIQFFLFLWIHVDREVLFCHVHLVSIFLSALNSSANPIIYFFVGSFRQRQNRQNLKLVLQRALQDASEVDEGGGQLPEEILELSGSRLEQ
MrgX1 agonist: agonists of human MrgX1 receptor, primary screen, HEK293 cells, Fluo-4 calcium flux; B-score at 10 µM; 310,000 compounds, 0.44% hits; Fluo-4 calcium fluorescence, agonist mode; hits give high values; Mas-related G-protein coupled receptor member X1 (Homo sapiens), Q96LB2;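 active = calcium response B-score plate-corrected fluorescence ratio at least 3 library SD, with starting fluorescence B-score inside 5 SD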
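Material – MrgX1-expressing HEK293 cells · Input – 15,000 cells seeded per well · Dosing – compound as first of three additions · Times – overnight seeding, then 1 h dark dye loading · Measured by – kinetic Fluo-4 NW fluorescence of intracellular calcium · Read-out – B-scored fluorescence response ratio · Benchmarks – positive and negative control wells on each plate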
MrgX1 antag: antagonists of human MrgX1 receptor, primary screen, HEK293 cells, Fluo-4 calcium flux; BAM8-22 antagonism; hits give low values; 310,000 compounds, 1.3% hits; AID 588676, 2011; Mas-related G-protein coupled receptor member X1 (Homo sapiens), Q96LB2; B-score at 10 µM;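 active = calcium-response B-score plate-corrected more than 3 library SD below zero, starting fluorescence within 5 deviations, no agonist response on first addition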;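 note: peak minus trough fluorescence over baseline after final BAM8-22 challenge near maximal dose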
RGS4 act: RGS4 potentiators or activators, primary screen, cell-based, HEK293 M3R inducible RGS4, calcium flux. carbachol calcium flux Fluo4; hits give low values. B-score at 10 µM. 310,000 compounds, 0.92% hits. AID 463111, 2010;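 active = B-score of the integrated calcium signal more than 4 SD below the library mean, with starting fluorescence not abnormally high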;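 note: negative B-score means reduced calcium response which marks RGS4 activation or potentiation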
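Detection: kinetic calcium fluorescence imaging with Fluo4-AM dye, 2 µM / Material: HEK293 cells with stable M3R and inducible RGS4 / Schedule: recording 10 s baseline at 1 Hz, 100 s post-agonist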
RGS4 block valid: enhanced carbachol calcium response, M3R/RGS4 cells, RGS4 inhibitor project, cell-based, validation screen, HEK293 M3R/RGS4, calcium flux; AID 492999, 2010; calcium response, % at 10 µM; carbachol calcium Fluo-4 fluorescence; carbachol added at its EC20; 0 = buffer wells, 100 = carbachol control; shares compounds with RGS4 block; 1,700 compounds, 65% hits;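 active = duplicate-averaged calcium response above the buffer-only control mean plus 5 SD of those controls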;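 note: integrated fluorescence ratio F max minus min over baseline F0; higher response in RGS4-induced cells means RGS4 inhibition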
M3R Ca ctr: carbachol calcium response in non-induced M3R cells, confirmation, counter-screen for RGS4 inhibitor project, cell-based, HEK293 M3R. activity (percent), % at 10 µM. shares compounds with RGS4 block. 1,900 compounds, 20% hits. AID 493000, 2010. carbachol calcium Fluo-4; submaximal (EC20) carbachol stimulus; buffer wells 0%, carbachol control wells 100%; call rule not given here;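 note: RGS4 induction absent so cells express M3R without RGS4; higher means more calcium signal and flags a non-specific hit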
M3R basal Ca ctr: second RGS4 inhibitor counter-screen in uninduced cells lacking carbachol | AID 493001 | HEK293 M3R/RGS4 non-induced, Fluo-4 calcium, no carbachol; normalised: buffer wells 0%, carbachol wells 100% | shares compounds with RGS4 block | 1,900 compounds, 22% hits | calcium response (agonist-mode artifact), % at 10 µM;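 active = duplicate-averaged calcium rise in uninduced cells above buffer wells' mean plus 5 SD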
MrgX1 ag confirm: MrgX1 receptor agonists, duplicate retest, confirmation, HEK293 cells, Fluo-4 calcium flux; 600 compounds, 78% hits; shares compounds with MrgX1 agonist; Fluo-4 calcium fluorescence, FDSS; activation, % at 10 µM;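 active = calcium signal rise, corrected for plate position, at least 3 library SD high, with starting brightness within 5 such deviations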
HEK293 Ca flux: nonspecific calcium signal in parental HEK293, confirmation, counter-screen for MrgX1 antagonist project, parental HEK293 cells, Fluo-4 calcium flux | shares compounds with MrgX1 antag | Fluo-4 calcium fluorescence, FDSS | fluorescence ratio F(max-min)/F0 at 10 µM | 4,000 compounds, 2% hits;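 active = duplicate-averaged calcium fluorescence ratio at least three times the standard deviation of buffer wells, a nonspecific response in parental cells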
HEK293 Ca counter: calcium response in parental HEK293 cells, primary screen, counter-screen for MrgX1 allosteric activator project, cell-based, Fluo-4 calcium flux, duplicate. fluorescence ratio F(max-min)/F0 at 10 µM. shares compounds with MrgX1 antag. Fluo-4 fluorescence ratio; hits give high values. 4,000 compounds, 0.4% hits;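 active = calcium fluorescence ratio, averaged over duplicates, at least 3 SD of the buffer-well ratio, meaning a nonspecific response in receptor-free cells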;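 note: untransfected parental HEK293 lacking MrgX1 used as counterscreen for MrgX1 allosteric activators; fluorescence change taken during the second addition on a kinetic imager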
HEK293 Ca cntr2: calcium response in parental HEK293 cells, primary screen, counter-screen for MrgX1 agonist project, cell-based, Fluo-4 calcium flux, duplicate, agonist mode | fluorescence ratio F(max-min)/F0 at 10 µM | shares compounds with MrgX1 antag | Fluo-4 calcium fluorescence (FDSS); hits give high values | 4,000 compounds, 8.7% hits;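 active = calcium fluorescence ratio at least three times the spread of buffer wells, meaning a non-specific response in parental cells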
Numbers without * were called inactive; i = inactive; nt = no result shown. Compounds with a hit are over-represented: about 3.5% of the library has one in this group of screens.

SMILES | RGS4 block | MrgX1 allo act | MrgX1 agonist | MrgX1 antag | RGS4 act | RGS4 block valid | M3R Ca ctr | M3R basal Ca ctr | others
O=C(O)Cn1cc(/C=C2\C(=O)NC(=O)N(c3ccc(Cl)cc3)C2=O)c2ccccc21 | i | i | i | i | i | nt | nt | nt
O=C(CN1CCOCC1)c1ccc2cc[nH]c2c1 | i | i | i | i | i | nt | nt | nt
C=C(CO)CC1CC(O)[C@]2(C)OC3CC4OC5C[C@]6(C)O[C@]7(C)CCC8OC9C[C@]%10(C)OC%11C(C)=CC(=O)OC%11CC%10OC9C[C@@H](C)C8OC7CC6O[C@]5(C)C/C=C\C4OC3CC2O1 (stereo not given in full) | i | i | i | i | i | nt | i | i
COc1cc(C(c2c(C)[nH]n(-c3ccccc3)c2=O)c2c(C)[nH]n(-c3ccccc3)c2=O)cc(OC)c1OC | 6.03* | i | i | i | i | 14.5%* | i | i
O=C1NC(=O)N(Cc2ccccc2)C(=O)/C1=C\C=C\c1ccco1 | 5.45* | i | 28* | i | i | 19.0%* | i | 15.0%*
O=[N+]([O-])c1ccc(N2CCCC2)c2ncccc12 | i | i | i | i | i | nt | nt | nt
CSc1ccc(CN2CCN(Cc3ccccc3Cl)CC2)cc1 | i | i | i | i | i | nt | nt | nt
Cc1ccccc1NP(=O)(Oc1ccccc1F)Oc1ccccc1F | i | i | i | i | -7.53* | i | i | i
O=C1NC(=O)N(Cc2ccccc2)C(=O)/C1=C/C=C/c1ccco1 | 7.03* | i | 30.8* | i | i | 11.0%* | i | 22.5%*
C[C@H](NC(=O)CCC(=O)N1C[C@H]2C[C@H](C1)c1cccc(=O)n1C2)c1ccccc1 | i | i | i | i | i | nt | nt | nt
CCN(CC)c1ccc(C=C2C(=O)NC(=S)NC2=O)cc1 | 36.3* | i | i | i | i | 56.0%* | 29.5%* | i
COc1ccc(C(=O)N2CCOCC2)cc1S(=O)(=O)N1CCC(C)CC1 | i | i | i | i | i | nt | nt | nt
O=c1c2ccccc2nc(-c2ccccc2)n1-c1cccnc1 | i | i | i | i | i | nt | nt | nt
COc1ccc(C2CC(c3c(O)n(CCc4ccccc4)c(=O)[nH]c3=O)=NN2)cc1OC (stereo not given) | 8.1* | i | i | i | i | i | i | i
CCc1nc2ccccc2c(=O)n1-c1ccccc1[N+](=O)[O-] | i | i | i | i | i | nt | nt | nt
Cc1c(C=C2C(=O)N(C)C(=S)N(C)C2=O)c2ccccc2n1CC(=O)NCC1CCCO1 (stereo not given) | 5.14* | i | i | i | i | 54.5%* | i | 24.5%*
COc1ccc(NP(=O)(Oc2ccc(Cl)cc2)Oc2ccc(Cl)cc2)cc1OC | 11.6* | i | i | i | i | 42.5%* | i | i
CCOC(=O)C(O)(c1ccc(N(C)C(=O)c2ccc(Cl)c(Cl)c2)cc1)C(F)(F)F (stereo not given) | i | i | i | i | i | nt | nt | nt
CCCc1[nH]nc2c1C1(C(=O)N(Cc3ccccc3)c3ccccc31)C(C(=O)OC)=C(N)O2 (stereo not given) | 5.94* | i | i | i | i | 19.0%* | 29.5%* | i
CC(=NCCCn1ccnc1)c1c(O)n(C2CCCCC2)c(=O)[nH]c1=O | i | i | i | i | i | nt | nt | nt
CCCc1[nH]nc2c1C1(C(=O)N(CC(N)=O)c3ccccc31)C(C(=O)OC)=C(N)O2 (stereo not given) | i | i | i | i | i | i | i | i
CCC1(CC)C(=N)N(C)C(=O)NC1=O | i | i | i | i | i | nt | nt | nt
O=c1c2ccccc2nc(-c2cccs2)n1-c1ccccc1 | i | i | i | i | i | nt | nt | nt
O=C(Nc1ccc(F)c([N+](=O)[O-])c1)N1C[C@H]2C[C@@H](C1)c1cccc(=O)n1C2 | i | i | i | i | i | nt | nt | nt
C=C1C(=O)O[C@@H]2C[C@@H](C)[C@@H]3C=CC(=O)[C@@]3(C)[C@@H](OC(=O)CC(=O)O[C@H]3[C@@H]4C(=C)C(=O)O[C@@H]4C[C@@H](C)[C@@H]4C=CC(=O)[C@]43C)[C@H]12 | i | i | i | -5.32* | i | nt | i | 11.0%*
CC(C)(C)c1ccc(O)c(N=Cc2c(O)ccc3ccccc23)c1 | i | i | 56.2* | i | i | nt | nt | nt | MrgX1 ag confirm=114.9%*;HEK293 Ca flux=i;HEK293 Ca counter=i;HEK293 Ca cntr2=46.4*
COc1cc(/C=C/[N+](=O)[O-])ccc1OC(=O)c1cccnc1 | 48.6* | i | i | i | i | 113.0%* | 45.0%* | 26.5%*
CC(C)CCNC(=O)c1c(N)n(Cc2ccc3c(c2)OCO3)c2nc3ccccc3nc12 | i | i | i | i | i | nt | nt | nt

Screens from PubChem BioAssay.
